# Measurements as given in ChEMBL document CHEMBL1649436, “Antiviral activity of MK-4965, a novel nonnucleoside reverse transcriptase inhibitor” (Antimicrob Agents Chemother, 2009).
# How the values were obtained:
# Assay type in all cases: functional
# [1] = tested on: Human immunodeficiency virus 1; assay: Antiviral activity against HIV1 clade G harboring mutant reverse transcriptase relative to HIV1 CNDO with wild type reverse transcriptase
# [2] = tested on: Human immunodeficiency virus 1; assay: Antiviral activity against HIV1 clade A harboring mutant reverse transcriptase relative to HIV1 CNDO with wild type reverse transcriptase
# [3] = tested on: Human immunodeficiency virus 1; assay: Antiviral activity against HIV1 clade F1 harboring mutant reverse transcriptase relative to HIV1 CNDO with wild type reverse transcriptase
# [4] = tested on: Human immunodeficiency virus 1; assay: Antiviral activity against HIV1 clade D harboring mutant reverse transcriptase relative to HIV1 CNDO with wild type reverse transcriptase
# [5] = tested on: Human immunodeficiency virus 1; assay: Antiviral activity against NRTI-, PI-resistant HIV1 harboring mutant reverse transcriptase relative to HIV1 CNDO with wild type reverse transcriptase
# Summary of the method: (§1)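 Single-cycle PhenoScreen assay run by Monogram Biosciences, using viruses carrying RT sequences from clinical isolates, subtypes/CRFs or PI/NRTI-resistant clade B viruses; nine serial drug concentrations; activity expressed relative to drug-sensitive reference strain CNDO (protease and RT from NL4-3), with multidrug-resistant MDRC4 as assay-performance control.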
# [6] = tested on: Human immunodeficiency virus 1; assay: Antiviral activity against PI-resistant HIV1 harboring mutant reverse transcriptase relative to HIV1 CNDO with wild type reverse transcriptase; summary of the method: as §1
# [7] = tested on: Human immunodeficiency virus 1; assay: Antiviral activity against HIV1 clade C harboring mutant reverse transcriptase relative to HIV1 CNDO with wild type reverse transcriptase
# [8] = tested on: Human immunodeficiency virus 1; assay: Antiviral activity against HIV1 CRF01_AE harboring mutant reverse transcriptase relative to HIV1 CNDO with wild type reverse transcriptase; summary of the method: as §1
# [9] = tested on: Human immunodeficiency virus 1; assay: Antiviral activity against HIV1 CRF02_AG harboring mutant reverse transcriptase relative to HIV1 CNDO with wild type reverse transcriptase; summary of the method: as §1
# [10] = tested on: Human immunodeficiency virus 1; assay: Antiviral activity against HIV1 clade H harboring mutant reverse transcriptase relative to HIV1 CNDO with wild type reverse transcriptase
# [11] = tested on: Human immunodeficiency virus 1; assay: Antiviral activity against HIV1 CRF17_BF harboring mutant reverse transcriptase relative to HIV1 CNDO with wild type reverse transcriptase; summary of the method: as §1
# [12] = tested on: Human immunodeficiency virus 1; assay: Antiviral activity against HIV1 clade B harboring mutant reverse transcriptase relative to HIV1 CNDO with wild type reverse transcriptase
# [13] = tested on: Human immunodeficiency virus 1; assay: Antiviral activity against NRTI-resistant HIV1 harboring mutant reverse transcriptase relative to HIV1 CNDO with wild type reverse transcriptase; summary of the method: as §1
smiles,measurement,setting,value
C[C@H](Cn1cnc2c(N)ncnc21)OCP(=O)(O)O [TENOFOVIR ANHYDROUS],fold change (FC),[1],0.96
same,fold change (FC),[2],0.95
same,fold change (FC),[3],0.96
same,fold change (FC),[4],0.74
same,fold change (FC),[5],2.43
same,fold change (FC),[6],0.82
same,fold change (FC),[7],0.97
same,fold change (FC),[8],0.78
same,fold change (FC),[9],0.93
same,fold change (FC),[10],0.67
same,fold change (FC),[11],0.83
same,fold change (FC),[12],0.94
same,fold change (FC),[13],1.97
